Results as given in PMC7233462 (Cell reports, 2019).
pKd: −log10 of the molar value.

Tests used:
[1] = target: T1, PpKAI2-like E S166A (Physcomitrium patens, UniProt A9ST85, S166A); assay: Isothermal titration calorimetry of; type: binding, Physcomitrella patens
T1 sequence (A9ST85 1-270 S166A): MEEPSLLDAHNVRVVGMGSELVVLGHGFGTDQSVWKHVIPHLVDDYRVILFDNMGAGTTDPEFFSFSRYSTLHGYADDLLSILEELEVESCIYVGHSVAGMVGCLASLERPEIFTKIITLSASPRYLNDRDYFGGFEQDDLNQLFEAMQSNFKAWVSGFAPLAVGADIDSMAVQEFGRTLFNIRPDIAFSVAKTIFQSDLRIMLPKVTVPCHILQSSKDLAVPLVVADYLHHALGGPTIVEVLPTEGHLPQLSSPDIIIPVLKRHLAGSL
Summary of the method: (§1)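 GST-fused protein (wild-type or point mutant) was expressed in E. coli BL21-CodonPlus-RIL, HRV3-cleaved on glutathione resin, then size-excluded in 20 mM Tris-HCl, 30 mM NaCl, 1 mM TCEP, pH 7.7. Protein at 1800 μM was titrated into 40 μM racemic GR24 over 20 injections spaced 240 s apart. Data were fitted to a one-site binding model.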

[2] = target: PpKAI2-like E S166D S170D; assay: Isothermal titration calorimetry of; type: binding, Physcomitrella patens; conditions: ITC
Summary of the method: as §1

[3] = target: T2, PpKAI2-like C (Physcomitrium patens, UniProt A9SKF7); assay: Differential scanning fluorimetry; type: binding, Physcomitrella patens
[4] = test system: PpKAI2-like D; assay: Differential scanning fluorimetry; type: binding, Physcomitrella patens
[5] = test system: PpKAI2-like E; assay: Differential scanning fluorimetry; type: binding, Physcomitrella patens
[6] = target: T3, PpKAI2-like H (Physcomitrium patens, UniProt A9SG07); assay: Differential scanning fluorimetry; type: binding, Physcomitrella patens; conditions: PpKAI2-like H wild-type
[7] = test system: PpKAI2-like E SDIDSM166TDIHDE; assay: Differential scanning fluorimetry; type: binding, Physcomitrella patens; conditions: loop-swap PpKAI2-like E SDIDSM166TDIHDE
[8] = test system: PpKAI2-like H TDIHDE167SDIDSM; assay: Differential scanning fluorimetry; type: binding, Physcomitrella patens; conditions: loop-swap PpKAI2-like H TDIHDE167SDIDSM
[9] = test system: D14; conditions: Arabidopsis D14; ref Zhao et al., 2013; cited from earlier work
[10] = test system: DAD2; conditions: Petunia paralog DAD2; ref Hamiaux et al., 2012; cited from earlier work
[11] = target: T3, PpKAI2-like H; assay: Fluorescence-based equilibrium microdialysis, KAR1 binding; design: species or system Physcomitrella patens
[12] = target: PpKAI2-like K; assay: as above; design: species or system Physcomitrella patens
[13] = target: PpKAI2-like L; assay: as above; design: species or system Physcomitrella patens
[14] = target: T2, PpKAI2-like C; assay: as above; design: species or system Physcomitrella patens
[15] = test system: PpKAI2-like D; assay: as above; design: species or system Physcomitrella patens
[16] = test system: PpKAI2-like E; assay: as above; design: species or system Physcomitrella patens
[17] = test system: PpKAI2-like B; assay: as above; design: species or system Physcomitrella patens
[18] = test system: PpKAI2-like E SDIDSM166TDIHDE; assay: as above; design: species or system Physcomitrella patens; conditions: loop-swap PpKAI2-like E SDIDSM166TDIHDE
[19] = test system: PpKAI2-like H TDIHDE167SDIDSM; assay: as above; design: species or system Physcomitrella patens; conditions: loop-swap PpKAI2-like H TDIHDE167SDIDSM
[20] = target: AtKAI2; conditions: read-out: published affinity, ref Guo et al., 2013; cited from earlier work
[21] = test system: Physcomitrella caulonema growth; conditions: ref Hoffmann et al., 2014; cited from earlier work
[22] = target: T2, PpKAI2-like C; type: biochemical, Physcomitrella patens; conditions: 1 μM PpKAI2-like C, 1 mM substrate, 3 h, room temperature
[23] = test system: PpKAI2-like D; type: biochemical, Physcomitrella patens; conditions: 1 μM PpKAI2-like D, 1 mM substrate, 3 h, room temperature
[24] = test system: PpKAI2-like E; type: biochemical, Physcomitrella patens; conditions: 1 μM PpKAI2-like E, 1 mM substrate, 3 h, room temperature
[25] = target: T2, PpKAI2-like C; assay: Mass spectrometry of protein for D ring modification; type: biochemical, Physcomitrella patens; conditions: PpKAI2-like C incubated with ligand
[26] = test system: PpKAI2-like D; assay: as above; type: biochemical, Physcomitrella patens; conditions: PpKAI2-like D incubated with ligand
[27] = test system: PpKAI2-like E; assay: as above; type: biochemical, Physcomitrella patens; conditions: PpKAI2-like E incubated with ligand

## CC1=CC(O/C=C2/C(=O)OC3c4ccccc4CC23)OC1=O (racemic) [(±)-GR24]
[1]
  pKd: 4.09
[2]
  binding of (±)-GR24: unable to detect binding
[3]
  change of protein melting point (DSF): destabilization
[4]
  change of protein melting point (DSF): destabilization
[5]
  change of protein melting point (DSF): strongest shift of the protein melting point
[6]
  binding / interaction (DSF): no binding observed
[7]
  affinity (DSF): reduced compared to wild-type
[8]
  affinity (DSF): weak affinity
[9]
  turnover rate: 1 (±)-GR24 molecule/3 min
[10]
  turnover rate: 3 (±)-GR24 molecules/hr

## Cc1c2ccocc-2oc1=O [KAR1]
[11]
  pKd: 5.17
[12]
  pKd: 5.11
[13]
  pKd: 5.28
[14]
  KAR1 binding: unable to detect KAR1 binding
[15]
  KAR1 binding: unable to detect KAR1 binding
[16]
  KAR1 binding: unable to detect KAR1 binding
[17]
  KAR1 binding: do not bind
[18]
  KAR1 binding: weak binding
[19]
  KAR1 binding: lost KAR1 binding ability
[20]
  pKd: 5.05
[21]
  effect on Physcomitrella caulonema growth: not found any effect

## (+)-5-deoxystrigol
[3]
  change of protein melting point (DSF): unable to detect a change in melting points
[4]
  change of protein melting point (DSF): unable to detect a change in melting points
[5]
  change of protein melting point (DSF): unable to detect a change in melting points
[22]
  degradation of intact substrate mass: did not observe any effect
[23]
  degradation of intact substrate mass: did not observe any effect
[24]
  degradation of intact substrate mass: did not observe any effect
[25]
  D ring modification of active site histidine: unable to detect the modification
[26]
  D ring modification of active site histidine: unable to detect the modification
[27]
  D ring modification of active site histidine: unable to detect the modification

## (−)-4-deoxyorobanchol
[3]
  change of protein melting point (DSF): unable to detect a change in melting points
[4]
  change of protein melting point (DSF): unable to detect a change in melting points
[5]
  change of protein melting point (DSF): unable to detect a change in melting points

## (−)-5-deoxystrigol
[3]
  change of protein melting point (DSF): absolute preference
[4]
  change of protein melting point (DSF): absolute preference
[5]
  change of protein melting point (DSF): absolute preference
[6]
  binding / interaction (DSF): no binding observed
[7]
  affinity (DSF): reduced compared to wild-type
[8]
  affinity (DSF): weak affinity
[22]
  degradation of intact substrate mass: loss of intact (−)-5-deoxystrigol mass
[23]
  degradation of intact substrate mass: loss of intact (−)-5-deoxystrigol mass
[24]
  degradation of intact substrate mass: loss of intact (−)-5-deoxystrigol mass
[25]
  D ring modification of active site histidine: 96 Da mass of the D ring to be attached to the active site histidines
[26]
  D ring modification of active site histidine: 96 Da mass of the D ring to be attached to the active site histidines
[27]
  D ring modification of active site histidine: 96 Da mass of the D ring to be attached to the active site histidines

## CC1=CC(O/C=C(C)\C=C\C2=C(C)CCCC2(C)C)OC1=O (racemic) [rac-carlactone]
[3]
  change of protein melting point (DSF): unable to detect any interaction
[4]
  change of protein melting point (DSF): unable to detect any interaction
[5]
  change of protein melting point (DSF): unable to detect any interaction
[6]
  binding / interaction (DSF): unable to detect any interaction

## (+)-4-deoxyorobanchol
[3]
  change of protein melting point (DSF): unable to detect a change in melting points
[4]
  change of protein melting point (DSF): unable to detect a change in melting points
[5]
  change of protein melting point (DSF): unable to detect a change in melting points
